High-throughput results deposited in PubChem BioAssay by The Scripps Research Institute Molecular Screening Center.
An excerpt weighted towards active compounds, which were near 4.6% of everything screened.
GPR7 antag: GPR7 receptor antagonists, primary screen, cell-based, fluorescence, single concentration; Neuropeptides B/W receptor type 1 (Homo sapiens), P48145; GPR7-expressing cells, fluorescence antagonist assay; inhibition, % at 4.4 µM; 1.1% of 290,000 active; in the data active means inhibition above about 16%, passing the limit was not always enough;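 further: cells stimulated with the agonist NPW; 0% = agonist with vehicle and 100% = vehicle without agonist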
TAAR1 antag: human TAAR1 antagonists, primary screen, Fluo-8 calcium fluorescence, CHO RD-HGA16 cells; 1.5% of 360,000 active; Trace amine-associated receptor 1 (Homo sapiens), Q96RJ0; inhibition, % at 3 µM; antagonist; AID 624466, 2012;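 active means inhibition above a per-plate cutoff, the mean inhibition of test compounds on that plate plus 3 SD, cut at about 49% in these data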;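 further: 0% = DMSO plus EC80 beta-PEA response and 100% = DMSO alone without agonist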
Target sequence (Q96RJ0 whole entry, looked up): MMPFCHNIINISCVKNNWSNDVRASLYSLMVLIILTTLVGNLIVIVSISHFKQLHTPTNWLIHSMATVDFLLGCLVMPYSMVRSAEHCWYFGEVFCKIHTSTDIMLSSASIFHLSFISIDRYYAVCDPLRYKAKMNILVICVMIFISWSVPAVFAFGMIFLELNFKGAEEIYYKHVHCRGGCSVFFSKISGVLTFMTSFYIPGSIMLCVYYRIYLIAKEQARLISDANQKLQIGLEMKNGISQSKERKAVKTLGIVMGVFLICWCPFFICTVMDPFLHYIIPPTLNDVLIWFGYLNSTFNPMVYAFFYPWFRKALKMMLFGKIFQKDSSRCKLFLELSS
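System: RD-HGA16 CHO cells with stable hTAAR1 and Gα16 | Probe or stimulus: EC80 β-phenethylamine stimulus | Dosing: 3 µM, single point | Times: Dye loading 75 min at 37 °C, then 30 min room temperature | Measured by: Fluo-8 calcium-sensitive fluorescence | Read-out basis: % inhibition of agonist calcium response | Replicates: n of 1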
CHO parental Ca: ATP-evoked calcium signal inhibitors, parental CHO, primary screen, counter-screen for OX1R antagonist project, cell-based, fluorescence, Fluo-8 calcium dye. parental CHO-K1, ATP-induced calcium, Fluo-8 fluorescence. inhibition, % at 5.6 µM. 0.63% of 330,000 active. AID 463079, 2010;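 active means inhibition above that plate's mean sample inhibition plus 3 SD, cut at about 26% in these data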;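 further: 0% = ATP-challenged DMSO wells and 100% = DMSO wells without ATP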
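Assay system: untransfected parental CHO cell line. Also added: ATP agonist challenge. Dosing: one dose, 5.6 µM nominal. Measured by: Fluo-8 fluorescence. Read-out: % inhibition. Benchmarks: ATP wells versus no-ATP DMSO wells. Repeats: no replicates.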
TAAR1 agonist: human TAAR1 agonists, primary screen, Fluo-8 calcium fluorescence, CHO RD-HGA16 cells; AID 624467, 2012; 0.99% of 360,000 active; activation, % at 3 µM; vehicle wells 0%, saturating PEA agonist 100%;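 active means activation above the mean activation of all test compounds in the run plus 3 SD, cut at about 38% in these data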
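System: CHO RD-HGA16 cells carrying human TAAR1 plus Gα16; Incubation: 17-24 h seeding, 75 min 37 °C dye, 30 min RT; Measured by: Fluo-8 fluorescence, 5 s baseline then 140 s kinetic read; Control set: DMSO and PEA EC100; Replication: single well for each compound.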
OX1R antag-1: OX1R (HCRTR1) antagonists, primary screen, fluorescence, CHO/OX1R cells, Fluo-8 calcium, orexin A; AID 434989, 2010; Orexin/Hypocretin receptor type 1 (Homo sapiens), O43613; Fluo-8 calcium fluorescence; inhibition, % at 5 µM; 0.43% of 330,000 active;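 active means inhibition above its plate's threshold, mean inhibition of all tested compounds on the plate plus 3 SD, cut at about 37% in these data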;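 further: 0% = orexin A challenge wells and 100% = SB-334867-A antagonist wells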
Target sequence (O43613 whole entry, looked up): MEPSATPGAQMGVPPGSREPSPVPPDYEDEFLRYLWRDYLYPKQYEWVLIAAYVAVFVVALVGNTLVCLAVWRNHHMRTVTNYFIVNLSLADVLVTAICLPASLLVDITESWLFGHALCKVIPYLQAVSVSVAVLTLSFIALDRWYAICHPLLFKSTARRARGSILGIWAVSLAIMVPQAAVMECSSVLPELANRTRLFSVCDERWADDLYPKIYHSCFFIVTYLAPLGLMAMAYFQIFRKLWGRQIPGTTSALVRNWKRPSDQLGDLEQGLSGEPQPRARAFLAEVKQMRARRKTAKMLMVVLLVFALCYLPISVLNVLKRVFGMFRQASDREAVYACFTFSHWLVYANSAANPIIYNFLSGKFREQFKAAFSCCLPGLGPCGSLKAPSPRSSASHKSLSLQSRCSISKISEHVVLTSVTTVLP
OX1R antag-2: antagonists of human orexin 1 receptor (OX1R); Orexin/Hypocretin receptor type 1 (Homo sapiens), O43613; inhibition, % at 6.6 µM; OX1R-expressing cells, FRET antagonist read-out; 1.8% of 330,000 active; in the data active means inhibition mostly above about 38%, no sharp cut-off; inactive means mostly below about 40%;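 further: 0% = agonist challenge alone and 100% = reference antagonist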
* = called active by the depositor; x = no result shown; ! = a repeat was not active.

SMILES | GPR7 antag | TAAR1 antag | CHO parental Ca | TAAR1 agonist | OX1R antag-1 | OX1R antag-2
CC1(Cc2ccc(F)cc2)C(=O)Nc2ccc(-c3cccnc3)cc21 (stereo unspecified) | x | -12.3 | x | 0.8 | x | x
O=C(Nc1ccccc1)c1cc2ccc3ccccc3c2s1 | -22.8 | -44.9 | -25.4 | 0.0 | -2.8 | 50.6*
COc1cc(/C=C2\SC(=N)N(c3ccc4c(c3)OCO4)C2=O)cc(OC)c1O | -6.5 | 17.9 | -1.4 | 8.8 | -8.6 | 50.9*
CC(C)C1Cc2[nH]c(=S)[nH]c(=O)c2C(c2ccc(F)cc2)O1 (stereo unspecified) | x | 18.8 | x | 1.5 | x | x
CCCn1c(CN2CCN(c3cccc(Cl)c3)CC2)nc2c1c(=O)n(C)c(=O)n2C | -2.9 | 1.6 | 33.5* | 2.5 | -25.3 | 21.2
Cc1ccc(N/C(N)=N/c2nc(C)cc(N3CCCCC3)n2)c(C)c1 | 26.8* | 24.1 | 9.0 | 21.8 | -1.2 | 20.6
CC1CN(C(=O)c2ccc(S(=O)(=O)Nc3cccc(C(F)(F)F)c3)cc2)CC(C)O1 (stereo unspecified) | x | 17.1 | 12.1 | 58.9* | 1.7 | 0.7
Cn1c(O)c(N=NC(=O)CNC(=O)c2cccnc2)c2ccccc21 | -2.4 | -10.7 | -7.2 | 0.2 | -10.7 | 42.6*
CCN(CC)C(=O)CSc1nnc(COc2ccc(OC)cc2)n1N | -6.5 | -11.0 | 12.0 | 0.4 | -13.9 | 14.7
CCN1CCN(C2=C(NS(=O)(=O)c3ccccc3)C(=O)c3ccccc3C2=O)CC1 | -12.1 | -9.2 | -16.3 | 0.3 | -4.3 | 73.7*
[O-][n+]1cccc2c(Br)cc(Br)c(O)c21 | -9.4 | 3.8 | 29.8* | 6.2 | 12.6 | 44.5
CCOC(=O)[C@]12CCCC=C1N(Cc1ccc3c(c1)OCO3)C(=O)[C@H](CC(=O)NCc1ccc(OC)c(OC)c1)C2 | x | -6.4 | x | -2.0 | x | x
CC(=O)N(c1nc2ccccc2s1)N1C(=O)c2ccccc2C1=O | x | -39.0 | x | 0.9 | x | x
O=C(CCSc1nc2ccccc2s1)N/N=C/c1c(O)ccc2ccccc12 | -0.9 | 28.3 | 5.9 | 3.2 | 9.1 | 60.9*
COC(=O)C(Cc1ccc(OC(=O)c2ccccc2Cl)cc1)N1Cc2ccccc2C1=O (stereo unspecified) | 8.6 | 59.1* | 16.6 | 9.1 | -9.0 | 32.3
CCCCNC(=O)c1nc(-c2cccnc2)oc1-c1ccc(OC(F)(F)F)cc1 | x | -13.4 | x | -0.7 | x | x
COc1ccc(NC(=O)c2ccc3c(=O)n(-c4ccc(OC)cc4OC)c(=S)[nH]c3c2)c(OC)c1 | 3.7 | 33.5 | 4.6 | 19.8 | -0.8 | 8.7
O=C(O)Cn1c(O)c(C2=c3ccccc3=NC2=O)sc1=O | 2.4 | 12.3 | -3.2 | -0.2 | -8.5 | 46.8*
CCCNC(=O)C1(C)CCCN(C(=O)c2ccccc2OC(F)(F)F)C1 (stereo unspecified) | x | -23.9 | x | 1.9 | x | x
C#CCSc1nnc(-c2ccc([N+](=O)[O-])cc2)o1 | -5.0 | 13.1 | -2.9 | 2.4 | -3.3 | 51.5*
O=CNc1cc(-c2ccc(C(=O)NC3CC3)cc2)cn2c(-c3ccc(F)cc3)cnc12 | x | 17.3 | x | 2.4 | x | x
Cc1ccc(Nc2c(-c3ccccn3)nc3ccc(C)cn23)cc1 | 1.5 | 3.5 | 36.4* | 2.5 | -25.8 | 27.2
C[n+]1cc(C(=O)N2CCCCC2)ccc1/C=C/c1c[nH]c2ccccc12 | -2.1 | 1.5 | 5.2 | 25.3 | -0.2 | 69.3*
Cc1nn(-c2ccccc2)c(N)c1N=O | -1.8 | -13.5 | -6.3 | 1.3 | -7.6 | 61.0*
O=C(Nc1ccc2c(c1)OCO2)c1cnn2cccnc12 | 17.2* | -5.6 | -2.5 | 10.2 | 0.8 | -1.1
SMILES | GPR7 antag | TAAR1 antag | CHO parental Ca | TAAR1 agonist | OX1R antag-1 | OX1R antag-2
CCOC(=O)c1c(NC(=O)CSc2nc3cc(Cl)ccc3s2)sc(C(C)=O)c1C | 6.7 | -15.3 | -7.1 | -0.6 | -13.3 | 6.5
Cc1ccc(-c2nc3cc(N)ccc3o2)c(C)c1 | -6.2 | -10.8 | -14.3 | 11.3 | -13.0 | 28.8
CC(=O)OCCNC(=O)c1cc2ccccc2oc1=O | -11.8 | 9.6 | 11.2 | 10.8 | 1.7 | 69.6*
COC(=O)c1cc2c(c3c4ccccc4n(S(=O)(=O)c4ccc(OC)cc4)c13)C(=O)N(Cc1ccc(C(F)(F)F)cc1)C2 | x | -18.2 | x | -0.6 | x | x
Cc1ccc(C2=C(O)c3ccccc3C(=O)C2=O)cc1 | -25.4 | 4.5 | -6.3 | 0.0 | -11.8 | 40.8*
Cn1ncc2c(O/N=C(\N)c3ccc(C(F)(F)F)cc3)ncnc21 | 2.4 | -8.6 | -15.7 | 1.7 | -24.5 | 48.3*
O=C(Nc1ccc(Cl)cn1)C1CCCN1S(=O)(=O)c1ccccc1 (stereo unspecified) | -14.4 | 6.8 | -18.6 | 3.5 | 19.3 | 69.5*
O=C(NC1CC1)c1ccc2c(c1)N(Cc1ccc(Cl)cc1)CCS2 | 10.6 | -9.9 | -34.9 | -4.1 | -21.5 | 45.7*
Clc1ccc(SCCOCCN2CCc3ccccc3C2)cc1 | 11.0 | -6.9 | -17.9 | 38.0* | -23.0 | 22.1
COC(=O)[C@]12C[C@H](CC(=O)NCC3CCCCC3)C(=O)N(Cc3ccccc3)C1=C[C@H](C1CCCC1)O[C@@H]2C | x | -28.6 | x | -2.5 | x | x
O=Cc1c[nH]c2cccc(OCc3ccccc3)c12 | x | 49.4* | x | -1.6 | x | x
CCCn1c(=NC(=O)c2ccco2)c(C(=O)OCC)cc2c(=O)n3ccccc3nc21 | -5.4 | -13.9 | -13.8 | 12.4 | -29.8 | 32.2*
CCOC(=O)C1=CCN(S(=O)(=O)c2ccccc2F)C1c1ccc(Br)cc1 (stereo unspecified) | x | 26.1 | x | 0.5 | x | x
O=c1ccc2cc3c([nH]c4ccc(Br)cc43)oc-2c1O | -1.2 | 10.6 | -6.4 | 38.2* | 6.7 | 33.1
O=C(NN1C(=O)/C(=C\c2ccc(O)c([N+](=O)[O-])c2)SC1=S)c1ccccc1Cl | -4.4 | -30.0 | -7.0 | 1.4 | -18.5 | 63.9*
COc1ccc2nc(SCC(=O)NN)cc(C)c2c1 | -3.6 | -11.9 | -24.9 | -0.7 | 19.5 | 49.2*
CC(C)C[C@H]1CN([C@@H](Cc2ccccc2)CN2CCC[C@@H]2CN2C(=O)C(=O)NC[C@@H]2Cc2ccccc2)C(=O)C(=O)N1CCc1ccccc1 | x | 2.3 | x | 2.8 | x | x
CCCCN(C(C)=O)c1c(CC)nc2ccc(C(=O)NCCc3ccccn3)cn12 | x | -18.4 | x | 2.3 | x | x
Cn1nnnc1SCC(=O)Nc1ccccc1-c1ccccc1 | 15.8* | -9.2 | -10.7 | 5.7 | -14.6 | 10.3
CCC1Cc2[nH][nH]c(=O)c2C(CC)O1 (stereo unspecified) | x | 14.2 | x | -0.7 | x | x
Cc1ccc(OC(C)C(=O)N2CCc3ccccc32)c([N+](=O)[O-])n1 (stereo unspecified) | x | -10.4 | x | 2.8 | x | x
Cc1cc(=O)n2[nH]c(-c3ccc(C(C)(C)C)cc3)cc2n1 | 24.8*! | 23.9 | -7.2 | 3.6 | -10.1 | 12.8
